SMILES strings stand for the structures. Bounds are passed on as bounds.

For the first test, the system named is SK-N-SH. Nature of the test: Cytotoxicity against human SK-N-SH cells assessed as growth inhibition after 48 hrs by MTT assay. In kind it is functional, cell-based.
Conditions: not given
Summed up:
(§1)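 MTT assay in triplicate. Cells were seeded at 10,000 cells/[…] per well in medium with 10% serum and allowed to adhere for 24 h in a humid 5% CO₂ chamber. After 48 h, MTT solution was added and cells were incubated 2 h more. Medium was then removed and DMSO added to dissolve the formazan. IC50 was taken as the concentration giving 50% growth inhibition.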
(Formazan colour is commonly taken as a measure of viable cells.)
Regarding `Cc1ccc(N(C)C2N3Cc4cc(Br)ccc4N2Cc2cc(Br)ccc23)cc1`, the IC50 is > 100 µM.
For `Ic1ccc2c(c1)CN1c3ccc(I)cc3CN2C1N1CCOCC1`, the IC50 is > 100 µM.
The same measure, in the same setting: to `Cc1ccc2c(c1)CN1c3ccc(C)cc3CN2C1N1CCOCC1` belongs > 100 µM.
Same read-out and setting: next, `CN(C)C1N2Cc3ccccc3N1Cc1ccccc12`: > 100 µM; `COc1ccc2c(c1)CN1c3ccc(OC)cc3CN2C1N(C)c1ccc(C)cc1`: > 100 µM.
The same measure, in the same setting: to `Ic1ccc2c(c1)CN1c3ccc(I)cc3CN2C1N1CCCCC1` belongs > 100 µM; to `CN(c1ccccc1)C1N2Cc3cc(Br)ccc3N1Cc1cc(Br)ccc12`, > 100 µM; to `Brc1ccc2c(c1)CN1c3ccc(Br)cc3CN2C1N1CCCCC1`, > 100 µM.
As for `CN(C)C1N2Cc3cc(Br)ccc3N1Cc1cc(Br)ccc12`, the IC50 is > 100 µM.
Same read-out and setting: next, `CC(C)c1ccc2c(c1)CN1c3ccc(C(C)C)cc3CN2C1N(C)C`: > 100 µM.
Still for that read-out and setting: to `COc1ccc2c(c1)CN1c3ccc(OC)cc3CN2C1N(C)C` belongs > 100 µM.
As to `COc1ccc2c(c1)CN1CN2Cc2cc(OC)ccc21`, the half-maximal inhibitory concentration (IC50) was > 100 µM.
The same measure, in the same setting: next, `COc1cccc2c1C(=O)c1c(O)c3c(c(O)c1C2=O)C[C@@](O)(C(=O)CO)C[C@@H]3O[C@H]1C[C@H](N)[C@H](O)[C@H](C)O1` [DOXORUBICIN]: 8.5 µM.
Take `COc1cc2c(cc1OC)N1Cc3cc(OC)c(OC)cc3N(C2)C1N(C)C`: the 50% inhibitory concentration (IC50) is > 100 µM.
In the case of `Cc1ccc2c(c1)CN1c3ccc(C)cc3CN2C1N(C)c1ccccc1`, the half-inhibitory concentration (IC50) is > 100 µM.
The same measure, in the same setting: next, `Cc1ccc2c(c1)CN1c3ccc(C)cc3CN2C1N1CCCCC1`: 12.2 µM.
Regarding `COc1cc2c(cc1OC)N1Cc3cc(OC)c(OC)cc3N(C2)C1N(C)c1ccccc1`, the half-inhibitory concentration (IC50) is > 100 µM.
On the same count and under the same terms, next, `Cc1ccc2c(c1)CN1c3ccc(C)cc3CN2C1N(C)C`: > 100 µM.

In another test the test system is MDA-MB-231. The experiment in a line: Cytotoxicity against human MDA-MB-231 cells assessed as growth inhibition after 48 hrs by MTT assay. In kind it is functional, cell-based. Conditions: MDA-MB-231, 48 h. The method in brief: as §1
Take `Cc1ccc(N(C)C2N3Cc4cc(Br)ccc4N2Cc2cc(Br)ccc23)cc1`: the half-maximal inhibitory concentration (IC50) was > 100 µM.
For `c1cc2c(cc1OCCN1CCOCC1)CN1CN2Cc2cc(OCCN3CCOCC3)ccc21`, the 50% inhibitory concentration (IC50) amounted to 4.29 µM.
The same measure, in the same setting: next, `Ic1ccc2c(c1)CN1c3ccc(I)cc3CN2C1N1CCOCC1`: > 100 µM.
On the same count and under the same terms, next, `c1ccc(CC2CCN(CCOc3ccc4c(c3)CN3CN4Cc4cc(OCCN5CCC(Cc6ccccc6)CC5)ccc43)CC2)cc1`: 64.1 µM.
Consider `Cc1ccc2c(c1)CN1c3ccc(C)cc3CN2C1N1CCOCC1`, for which the IC50 is > 100 µM.
Same read-out and setting: to `CN(C)C1N2Cc3ccccc3N1Cc1ccccc12` belongs > 100 µM.
For `COc1ccc2c(c1)CN1c3ccc(OC)cc3CN2C1N(C)c1ccc(C)cc1`, the IC50 worked out at 10.7 µM.
As to `CN(C)C1N2Cc3cc(OCCn4cncn4)ccc3N1Cc1cc(OCCn3cncn3)ccc12`, the IC50 turned out to be 40.4 µM.
As to `Ic1ccc2c(c1)CN1c3ccc(I)cc3CN2C1N1CCCCC1`, the IC50 is > 100 µM.
On to `CN(c1ccccc1)C1N2Cc3cc(Br)ccc3N1Cc1cc(Br)ccc12`, for which the IC50 was determined as 14.3 µM.
In the case of `Brc1ccc2c(c1)CN1c3ccc(Br)cc3CN2C1N1CCCCC1`, the IC50 is > 100 µM.
The same measure, in the same setting: next, `CN(C)C1N2Cc3cc(Br)ccc3N1Cc1cc(Br)ccc12`: > 100 µM.
The same measure, in the same setting: to `c1ccc(-n2nnnc2SCCOc2ccc3c(c2)CN2CN3Cc3cc(OCCSc4nnnn4-c4ccccc4)ccc32)cc1` belongs > 100 µM.
Still for that read-out and setting: next, `c1cn(CCOc2ccc3c(c2)CN2CN3Cc3cc(OCCn4ccnc4)ccc32)cn1`: 42.6 µM; `Fc1ccc(N2CCN(CCOc3ccc4c(c3)CN3CN4Cc4cc(OCCN5CCN(c6ccc(F)cc6)CC5)ccc43)CC2)cc1`: 4.82 µM; `CC(C)c1ccc2c(c1)CN1c3ccc(C(C)C)cc3CN2C1N(C)C`: 57.5 µM.
For `c1ncn(CCOc2ccc3c(c2)CN2CN3Cc3cc(OCCn4cncn4)ccc32)n1`, the half-maximal inhibitory concentration (IC50) was > 100 µM.
As to `COc1ccc2c(c1)CN1c3ccc(OC)cc3CN2C1N(C)C`, the IC50 was > 100 µM.
The same measure, in the same setting: to `COc1ccc2c(c1)CN1CN2Cc2cc(OC)ccc21` belongs > 100 µM; to `COc1cccc2c1C(=O)c1c(O)c3c(c(O)c1C2=O)C[C@@](O)(C(=O)CO)C[C@@H]3O[C@H]1C[C@H](N)[C@H](O)[C@H](C)O1` [DOXORUBICIN], 5.96 µM; to `COc1cc2c(cc1OC)N1Cc3cc(OC)c(OC)cc3N(C2)C1N(C)C`, 78.1 µM.
Still for that read-out and setting: next, `CC(C)(C)OC(=O)N1CCN(CCOc2ccc3c(c2)CN2CN3Cc3cc(OCCN4CCN(C(=O)OC(C)(C)C)CC4)ccc32)CC1`: 5.15 µM.
Turning to `CN(C)C1N2Cc3cc(OCCN4CCOCC4)ccc3N1Cc1cc(OCCN3CCOCC3)ccc12`, the 50% inhibitory concentration (IC50) is 4.79 µM.
`Cc1ccc2c(c1)CN1c3ccc(C)cc3CN2C1N(C)c1ccccc1`: the IC50 was determined as 72.3 µM.
The same measure, in the same setting: next, `Cc1ccc2c(c1)CN1c3ccc(C)cc3CN2C1N1CCCCC1`: 82.4 µM.
Same read-out and setting: to `Clc1ccc(C(c2ccccc2)N2CCN(CCOc3ccc4c(c3)CN3CN4Cc4cc(OCCN5CCN(C(c6ccccc6)c6ccc(Cl)cc6)CC5)ccc43)CC2)cc1` (racemic) belongs 57.9 µM; to `CN(C)C1N2Cc3cc(OCCn4ccnc4)ccc3N1Cc1cc(OCCn3ccnc3)ccc12`, > 100 µM.
In the case of `COc1cc2c(cc1OC)N1Cc3cc(OC)c(OC)cc3N(C2)C1N(C)c1ccccc1`, the half-maximal inhibitory concentration (IC50) worked out at 86.8 µM.
Same read-out and setting: next, `Cc1ccc2c(c1)CN1c3ccc(C)cc3CN2C1N(C)C`: 61.8 µM; `COc1ccccc1N1CCN(CCOc2ccc3c(c2)CN2CN3Cc3cc(OCCN4CCN(c5ccccc5OC)CC4)ccc32)CC1`: 5.8 µM.

The subject of a further test is A549. The experiment in a line: Cytotoxicity against human A549 cells assessed as growth inhibition after 48 hrs by MTT assay. In kind it is functional, cell-based. Conditions: A549, 48 h. The method in brief:
as §1
Take `Cc1ccc(N(C)C2N3Cc4cc(Br)ccc4N2Cc2cc(Br)ccc23)cc1`: the half-inhibitory concentration (IC50) was > 100 µM.
Same read-out and setting: next, `Ic1ccc2c(c1)CN1c3ccc(I)cc3CN2C1N1CCOCC1`: > 100 µM; `Cc1ccc2c(c1)CN1c3ccc(C)cc3CN2C1N1CCOCC1`: > 100 µM; `CN(C)C1N2Cc3ccccc3N1Cc1ccccc12`: > 100 µM.
Regarding `COc1ccc2c(c1)CN1c3ccc(OC)cc3CN2C1N(C)c1ccc(C)cc1`, the 50% inhibitory concentration (IC50) was > 100 µM.
On the same count and under the same terms, to `Ic1ccc2c(c1)CN1c3ccc(I)cc3CN2C1N1CCCCC1` belongs > 100 µM; to `CN(c1ccccc1)C1N2Cc3cc(Br)ccc3N1Cc1cc(Br)ccc12`, > 100 µM; to `Brc1ccc2c(c1)CN1c3ccc(Br)cc3CN2C1N1CCCCC1`, > 100 µM.
With `CN(C)C1N2Cc3cc(Br)ccc3N1Cc1cc(Br)ccc12`, the IC50 is > 100 µM.
For the molecule `CC(C)c1ccc2c(c1)CN1c3ccc(C(C)C)cc3CN2C1N(C)C`, the IC50 is > 100 µM.
On the same count and under the same terms, to `COc1ccc2c(c1)CN1c3ccc(OC)cc3CN2C1N(C)C` belongs > 100 µM.
For `COc1ccc2c(c1)CN1CN2Cc2cc(OC)ccc21`, the IC50 was > 100 µM.
For `COc1cccc2c1C(=O)c1c(O)c3c(c(O)c1C2=O)C[C@@](O)(C(=O)CO)C[C@@H]3O[C@H]1C[C@H](N)[C@H](O)[C@H](C)O1` [DOXORUBICIN], the IC50 was 8.05 µM.
The same measure, in the same setting: next, `COc1cc2c(cc1OC)N1Cc3cc(OC)c(OC)cc3N(C2)C1N(C)C`: > 100 µM; `Cc1ccc2c(c1)CN1c3ccc(C)cc3CN2C1N(C)c1ccccc1`: > 100 µM.
On the same count and under the same terms, next, `Cc1ccc2c(c1)CN1c3ccc(C)cc3CN2C1N1CCCCC1`: > 100 µM; `COc1cc2c(cc1OC)N1Cc3cc(OC)c(OC)cc3N(C2)C1N(C)c1ccccc1`: > 100 µM.
The same measure, in the same setting: to `Cc1ccc2c(c1)CN1c3ccc(C)cc3CN2C1N(C)C` belongs > 100 µM.

Usually IC50 stands for the concentration that gives 50% inhibition.

Source of the values: ChEMBL document CHEMBL3351670, “Discovery of Tröger's base analogues as selective inhibitors against human breast cancer cell line: design, synthesis and cytotoxic evaluation” (Eur J Med Chem, 2014).
